Apaf-1 act = activates human Apaf-1 apoptosome | Apaf-1 apoptosome caspase-3 activation, DEVD-Rh110 fluorescence; hits give low values | AID 489031 | 330,000 tested, 0.31% active | activity change, negative = activation, % at 20 µM | O14727;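 active = activity change at or below -40% at 20 µM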
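Assay system – biochemical Apaf-1 apoptosome reconstitution · Medium – 20 mM HEPES buffer, pH 7.5, containing CHAPS and BSA · Incubation – 30 min preincubation, 50 min reaction, room temperature · Measured by – Caspase-3-released Rh110 fluorescence, 540 nm emission, 480 nm excitation · Read-out – Caspase-3 cleavage activity downstream of Apaf-1 activation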
Rh110 act interf = counter-screen for Apaf-1 activators: fluorescence interference | shares compounds with Apaf-1 act | Rh110 fluorescence interference, quenched caspase reaction, Ex480/Em540 | fluorescence interference (activity change), % at 20 µM, hits read low | 980 tested, under 10 active | AID 504616;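 active = mean activity change at or below -40% when tested at 20 µM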
Apaf-1 act conf = confirmation of human Apaf-1 activators; shares compounds with Apaf-1 act; reconstituted apoptosome caspase-3 activity, DEVD-Rh110 fluorescence; hits give low values; activity change, negative = activation, % at 20 µM; 980 tested, 5% active; AID 504617;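 active = mean activity change at or below -40%, meaning activation of 40% or more, at 20 µM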
Apaf1 act interf = counter-screen for Apaf-1 activators: fluorescence interference, dose response; shares compounds with Apaf-1 act; EC50, µM; 55 tested, under 10 active; fluorescence interference counterscreen, Apaf-1 activator assay; call rule not given here
Hits are given with their value; n = inactive; x = no result shown. Only a sample is shown.

SMILES	Apaf-1 act	Rh110 act interf	Apaf-1 act conf	others
CC1(C)Cc2cccc(OCC(=O)N3CCN(c4cccc(C(F)(F)F)c4)CC3)c2O1	n	x	x
CCN(CC)CCNC(=O)c1ccc(NC(=O)c2cn(-c3ccc(F)cc3)nc2-c2cccc(OC)c2)cc1	n	x	x
CCc1ccccc1OC[C@@H](O)CN[C@H]1CCCc2ccccc21	n	x	x
COC(=O)CCC(=O)OC1(C)C(=O)C=C2C=C(C3CC3)N(CCCOC(C)C)C=C2C1=O (centres undefined)	n	x	x
COc1cc2c3nnc(-c4ccc(F)cc4)c-3cn(Cc3cccc(C)c3)c2cc1OC	n	x	x
C=C(C)C(=O)Nc1cccc(C2=NOC3(C2)C[C@@H](C(N)=O)N(C(=O)CC(c2ccccc2)c2ccccc2)C3)c1 (some centres undefined)	-107.0	n	n
O=C1c2[nH]nc(-c3ccccc3O)c2C(c2cccc(Cl)c2)N1Cc1ccco1 (centres undefined)	n	x	x
O=C1C(SCCO)=C(SCCO)C(=O)c2ccccc21	n	x	x
Cc1ccc(-n2nc3ccc(N)cc3n2)cc1	n	x	x
CCOC(=O)c1cnc(SCC(=O)N2CCN(C(=O)c3ccco3)CC2)nc1N	-93.1	n	n
COc1ccc(C2/C(=C(/O)c3ccc4c(c3)CC(C)O4)C(=O)C(=O)N2CCCn2ccnc2)cc1 (centres undefined)	n	x	x
O=C(CCSc1nc(-c2ccco2)cc(C(F)(F)F)n1)NCCN1CCOCC1	-56	n	n
O=C1c2ccccc2-c2nnc(-c3ccccc3)cc21	n	x	x
C[C@H](CO)N1C[C@H](C)[C@@H](CN(C)CC2CCCCC2)Oc2c(NC(=O)CCC(F)(F)F)cccc2C1=O	n	x	x
COc1ccc(/C=C/C(=O)OCC(=O)N2CCCC2)c(OC)c1	-40	n	n
CCOC(=O)c1c(C)oc2c1c(C=NCCC(=O)O)c(O)c1ccccc12	n	x	x
COc1ccccc1-c1nnc(C2CCN(S(=O)(=O)c3cccc([N+](=O)[O-])c3)CC2)o1	-53	n	n
Cc1cc(C(=O)OCC(=O)NC(=O)c2cccn2C)c2ccccc2n1	-127	n	n
O=C1C2=C(c3ccccc31)[N+](=O)[C@@H]1CCCC[C@@H]1N2[O-]	n	x	x
Cc1[nH]n(-c2ccccc2)c(=S)c1C=NCCCN=Cc1c(C)[nH]n(-c2ccccc2)c1=S	n	x	x
COc1ccc(N2C(=O)[C@@H]3[C@H](C2=O)[C@H]2c4ccccc4C=CN2[C@@H]3C(=O)Nc2ccccc2)cc1	n	x	x
CCOc1cc(CNc2ccc3cn[nH]c3c2)ccc1OC	n	x	x
NS(=O)(=O)c1ccc2c(c1)C1C=CCC1C(C1CC=CCC1)N2 (centres undefined)	n	x	x
O=C1C=C(c2ccc(OC(F)(F)F)cc2)C[C@@H](c2ccc(F)cc2)C1	n	x	x
CN(C)c1ccc(NC(=O)Oc2ccccc2)cc1	n	x	x
SMILES	Apaf-1 act	Rh110 act interf	Apaf-1 act conf	others
Nc1c(C(=O)NCC2CCCO2)c2nc3ccccc3nc2n1-c1ccccc1 (centres undefined)	n	x	x
Cc1cccc(N(C(=O)Cn2nnc3ccccc32)C(C(=O)NCc2ccco2)c2ccncc2)c1 (centres undefined)	-46.8	n	n
O=[N+]([O-])c1cc([N+](=O)[O-])c2nonc2c1Nc1ccc(O)cc1	n	x	x
CSc1ccc2c(c1)N(CCC1CCCCN1C)c1ccccc1S2 (centres undefined)	n	x	x
NS(=O)(=O)c1cccc(NC(=O)CCS(=O)(=O)c2ccc(Cl)cc2)c1	-253.5	n	n
CCN1CCN(CCNC(=O)c2ccc(/C=C3\Sc4ccccc4N(Cc4ccccc4F)C3=O)cc2)CC1	n	x	x
CC(C)=CCC1=C(OCC(=O)O)C(=O)c2ccccc2C1=O	n	x	x
COc1ccc(OC)c(NC(=S)N2CCN(C/C=C/c3ccccc3)CC2)c1	-300.0	n	n
CC(=O)[C@H]1[C@@H]2C(=O)N(c3cccc(Cl)c3)C(=O)[C@@H]2[C@H]2c3ccccc3C=CN21	n	x	x
CCc1ccccc1NC(=O)COC(=O)c1cccs1	-103.7	n	n
COc1ccc(C)cc1NC(=O)COC(=O)C1COc2ccccc2O1 (centres undefined)	-53	n	n
COc1cccc(-c2cc(C(=O)N3CCN(c4ccc(F)cc4)CC3)no2)c1	-69.0	n	n
COC(=O)c1sccc1NC(=O)c1c(C)noc1C	-654	n	n
COc1ccc(C(=O)Nc2ccccc2C(=O)N(Cc2ccco2)C(C(N)=O)C(C)C)cc1 (centres undefined)	-351.3	n	n
O=C(COC(=O)Cc1ccsc1)Nc1ccc(F)cc1Cl	-52	n	n
C=C(C)C(=O)Nc1cccc(C2=NOC3(C2)C[C@@H](C(N)=O)N(C(=O)/C(C)=C/C)C3)c1 (some centres undefined)	-288.2	n	-119.6	Apaf1 act interf=n
CCOC(=O)C1CCCN(C(=O)c2cc(S(=O)(=O)N3CCCCCC3)ccc2OC)C1 (centres undefined)	n	x	x
CN1c2cccc3cccc(c23)N(C)C1(C)C	n	x	x
C/C(=N/NC(=O)Cc1cc(=O)[nH][nH]1)c1ccc([N+](=O)[O-])cc1	n	x	x
COc1ccc(N2C(=O)CC(N(CCc3ccc(OC)c(OC)c3)C(=S)Nc3ccccc3)C2=O)cc1 (centres undefined)	-40.8	n	n
C=CC(=O)Nc1ccc(CN2C(=O)N(c3c(Cl)c(OC)cc(OC)c3Cl)Cc3cnc(NCCCCN(CC)CC)nc32)cc1	n	x	x
CC(C)OCCCNC1=C(Cl)C(=O)c2ccccc2C1=O	n	x	x
CCOc1cccc(N(C(=O)C2COc3ccccc3O2)C(C(=O)NC2CCCCC2)c2ccc(O)cc2)c1 (centres undefined)	n	x	x
COc1cc(NCc2ccccc2)c2ncn(Cc3ccccc3)c2c1	n	x	x
CC1=CC2=NC(=O)/C(=C/c3coc4ccc(Cl)cc4c3=O)C(=N)N2O1	-521.7	n	n
SMILES	Apaf-1 act	Rh110 act interf	Apaf-1 act conf	others
Cc1[nH]n(-c2ccccc2)c(=O)c1C(c1cccc([N+](=O)[O-])c1O)c1c(C)[nH]n(-c2ccccc2)c1=O	n	x	x
COc1ccc(OCc2cc(C(=O)N3CCC(OC)CC3)no2)c2ccccc12	n	x	x
Cn1c(SCC(=O)n2c3c(c4ccccc42)CCCC3)nnc1-c1ccccc1	n	x	x
S=C1NCCc2ccc(Cl)cc2C1c1ccccc1Cl (centres undefined)	-514	n	n
CCOc1ccccc1CNC(=O)C1CCN(c2nnc(C)c3c(C)n(-c4ccc(C)cc4)nc23)CC1	n	x	x
C=C(C)C(=O)Nc1ccc(OC(F)(F)C(F)F)c(NC(=O)C(=C)C)c1	-85	n	n
COc1ccc(/C=C2/C(=O)N(c3ccccc3)N=C2C)cc1OC	n	x	x
COc1ccc(Cl)cc1NC(=O)C(C)N1CCN(C/C=C/c2ccccc2)CC1 (centres undefined)	n	x	x
Cc1ccc(CN2CC(C(=O)N3CCN(S(=O)(=O)c4ccc(C)cc4C)CC3)CC2=O)cc1 (centres undefined)	n	x	x
COc1cc(C)c2c(c1C=O)Oc1c(c(C)c(O)c3c1C(O)OC3=O)OC2=O (centres undefined)	n	x	x
Nc1ccc(C(=O)O)cc1	n	x	x
Cc1ccc(NC(=O)C2CCN(C(=O)[C@@H]3Cc4ccccc4CN3)CC2)c(C)c1	-72.0	n	n
Nc1cccc2nsnc12	n	x	x

Screening results (PubChem BioAssay)
